Test results published in ChEMBL document CHEMBL1149572, “2-Aryl-N-acyl indole derivatives as liver X receptor (LXR) agonists” (Bioorg Med Chem Lett, 2007).
One block for each compound: values may come before it.

Columns and labels:
[1] = biological target: T1, Oxysterols receptor LXR-beta (Homo sapiens, UniProt P55055); test: Agonist activity at human LXRbeta receptor after 1 hr by HTRF cofactor recruitment assay; type: functional
T1 sequence (P55055 whole entry): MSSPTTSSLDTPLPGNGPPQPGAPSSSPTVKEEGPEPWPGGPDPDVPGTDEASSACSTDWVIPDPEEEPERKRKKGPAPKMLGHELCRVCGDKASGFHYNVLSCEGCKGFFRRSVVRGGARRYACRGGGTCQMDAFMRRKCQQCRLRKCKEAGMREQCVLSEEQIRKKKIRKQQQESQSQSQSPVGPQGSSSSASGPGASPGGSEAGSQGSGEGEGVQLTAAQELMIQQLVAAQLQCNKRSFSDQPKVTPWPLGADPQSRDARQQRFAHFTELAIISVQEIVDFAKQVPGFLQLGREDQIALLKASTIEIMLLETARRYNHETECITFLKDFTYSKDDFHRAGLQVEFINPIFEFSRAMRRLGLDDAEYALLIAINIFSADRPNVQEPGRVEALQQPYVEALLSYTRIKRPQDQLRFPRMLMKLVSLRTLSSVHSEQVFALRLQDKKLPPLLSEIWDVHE
Procedure, shortened: (§1)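 Cofactor recruitment was read by HTRF. Buffer was 50 mM Tris pH 7.5 with 50 mM KCl, 1 mM EDTA, 0.1% BSA and 1 mM DTT. Mixtures were shaken for 1 h at room temperature. Values are means of duplicates from a single experiment.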

[2] = biological target: T1, Oxysterols receptor LXR-beta; test: Agonist activity at human LXRbeta receptor transfected in COS7 cells after 16 hrs by reporter transactivation assay relative to GW-3965; type: functional, cell-based; conditions: cos-7
Procedure, shortened: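 COS-7 cells were transfected for 24 h with human LXRb, RXRa and an LXR-response-element luciferase reporter, then exposed to vehicle or compound for 16 h. Luciferase in the lysate was quantified and expressed as percent of the maximum induction given by GW3965. Values come from quadruplicates in a single experiment.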

THP-1 [3] = test: Induction of ABCA1 gene expression in THP1 cells at 10 uM relative to control; type: functional, Homo sapiens
HepG2 [4] = test: Induction of SREBP1c gene expression in HepG2 cells at 10 uM relative to control; type: functional, Homo sapiens
THP-1 [5] = test: Induction of cholesterol efflux in THP1 cells at 10 uM relative to control; type: functional, Homo sapiens
Procedure, shortened: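 THP-1 cells differentiated to macrophages with 200 nM PMA for 30 h. Labelled with 1,2-3H(N)-cholesterol for 18 h alongside acLDL and 200 nM PMA. Exposed to vehicle or compound for 6 h in serum-free medium with 2 mg/ml BSA, then 18 h more with apoA-I added. Supernatant radioactivity read as fold-induction over vehicle. Mean of triplicates, single experiment.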

HepG2 [6] = test: Induction of Lipogenesis in HepG2 cells at 10 uM relative to control; type: functional, Homo sapiens
Procedure, shortened: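 HepG2 cells pre-treated with vehicle or compound for 24 h, then given [14C]-glycerol and cultured a further 48 h. Cellular triglycerides extracted, separated by TLC and quantified by phosphorimaging. Lipogenesis expressed as fold-induction over vehicle-only control. Mean of triplicate samples, single experiment.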

[7] = biological target: T2, Oxysterols receptor LXR-alpha (Homo sapiens, UniProt Q13133); test: Agonist activity at human LXRalpha receptor after 1 hr by HTRF cofactor recruitment assay; type: functional; procedure, shortened: as §1
T2 sequence (Q13133 whole entry): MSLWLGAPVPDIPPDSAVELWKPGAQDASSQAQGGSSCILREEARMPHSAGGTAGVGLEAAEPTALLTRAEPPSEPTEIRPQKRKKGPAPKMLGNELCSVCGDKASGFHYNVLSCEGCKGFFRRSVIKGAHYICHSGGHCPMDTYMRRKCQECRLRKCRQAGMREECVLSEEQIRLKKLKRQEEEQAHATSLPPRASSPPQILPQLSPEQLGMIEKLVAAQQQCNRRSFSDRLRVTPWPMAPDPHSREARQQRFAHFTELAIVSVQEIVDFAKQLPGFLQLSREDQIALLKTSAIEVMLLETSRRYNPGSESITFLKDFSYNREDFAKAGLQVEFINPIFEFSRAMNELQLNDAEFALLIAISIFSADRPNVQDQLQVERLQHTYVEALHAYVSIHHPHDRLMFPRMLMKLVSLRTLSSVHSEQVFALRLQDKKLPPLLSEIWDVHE

[8] = biological target: T1, Oxysterols receptor LXR-beta; test: Agonist activity at human LXRbeta receptor transfected in COS7 cells after 16 hrs by reporter transactivation assay; type: functional, cell-based, COS-7
Procedure, shortened: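 COS-7 cells were co-transfected for 24 h with human LXRb, RXRa and a luciferase reporter carrying three tandem LXR response elements. Cells were then treated with vehicle or compound for 16 h, and luciferase activity was measured in the lysate. EC50 was calculated from means of quadruplicates in a single experiment.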

THP-1 [9] = test: Induction of cholesterol efflux in THP1 cells; type: functional, cell-based; conditions: Homo sapiens

SMILES: CC(C)(C)OC(=O)n1c(-c2ccc3c(c2)CC(NS(=O)(=O)c2ccccc2)C3)cc2ccccc21 (centres undefined)
Efficacy [2]: 43%
Ratio (THP-1 [3]): 8.4
Ratio (HepG2 [4]): 3.1
Ratio (THP-1 [5]): 1.6
Ratio (HepG2 [6]): 3.1

SMILES: CC(C)(C)OC(=O)n1c(-c2ccc(CNC(=O)c3ccccc3)cc2)cc2ccccc21
EC50 [1]: 1800 nM

SMILES: CC(C)(C)OC(=O)n1c(-c2cccc(CCNS(=O)(=O)c3ccccc3)c2)cc2ccccc21
EC50 [1]: 420 nM

SMILES: CC(C)(C)OC(=O)n1c(-c2ccc(CCCO)cc2)cc2ccccc21
EC50 [1]: 380 nM

SMILES: CC(C)(C)OC(=O)n1c(-c2ccc(OCCO)cc2)cc2ccccc21
EC50 [1]: 420 nM

SMILES: CC(C)(C)OC(=O)n1c(-c2ccc(CCCNC(=O)c3ccccc3)cc2)cc2ccccc21
EC50 [1]: 360 nM

SMILES: CC(C)(C)OC(=O)n1c(-c2ccc(CN)cc2)cc2ccccc21
EC50 [1]: 5600 nM

SMILES: CC(C)(C)OC(=O)n1c(-c2ccc(/C=C/C(N)=O)cc2)cc2ccccc21
EC50 [1]: 4900 nM

SMILES: CNC(=O)CCc1ccc(-c2cc3ccccc3n2C(=O)OC(C)(C)C)cc1
EC50 [1]: 490 nM

SMILES: CC(C)(C)OC(=O)n1c(-c2ccc(CCC(=O)Nc3ccccc3)cc2)cc2ccccc21
EC50 [1]: 1780 nM

SMILES: O=C(NCCc1ccc(-c2cc3ccccc3n2C(=O)c2ccccc2)cc1)c1ccccc1
EC50 [1]: 1780 nM

SMILES: CC(C)(C)OC(=O)n1c(-c2ccc(CCNC(=O)c3ccccc3)cc2)cc2ccccc21
EC50 [1]: 1750 nM

SMILES: CC(C)(C)OC(=O)n1c(-c2ccc(NS(=O)(=O)c3ccccc3)cc2)cc2ccccc21
EC50 [1]: 1320 nM

SMILES: CC(C)CNC(=O)CCc1ccc(-c2cc3ccccc3n2C(=O)OC(C)(C)C)cc1
EC50 [1]: 1510 nM

SMILES: O=C(O)Cc1cccc(OCCCN(Cc2cccc(C(F)(F)F)c2Cl)CC(c2ccccc2)c2ccccc2)c1
Efficacy [2]: 100%
Ratio (THP-1 [3]): 10.7
Ratio (HepG2 [4]): 5.2
Ratio (THP-1 [5]): 1.8
Ratio (HepG2 [6]): 2.7

Second part, led by results:

EC50 [1]: 350 nM
SMILES: CC(C)(C)OC(=O)n1c(-c2ccc(CCCNS(=O)(=O)c3ccccc3)cc2)cc2ccccc21

EC50 [1]: 230 nM
SMILES: CC(C)(C)OC(=O)n1c(-c2ccc(CCc3ccc(-c4ccccn4)s3)cc2)cc2ccccc21

EC50 [1]: 220 nM
SMILES: CC(C)(C)OC(=O)n1c(-c2ccc(CNS(=O)(=O)c3ccccc3)cc2)cc2ccccc21

EC50 [1]: 300 nM
SMILES: CC(C)(C)OC(=O)n1c(-c2ccc(CC#N)cc2)cc2ccccc21

EC50 [1]: 120 nM
SMILES: CC(C)(C)OC(=O)n1c(-c2ccc(CCNS(=O)(=O)c3ccccc3)cc2)cc2ccccc21

EC50 [1]: 12 nM
EC50 [7]: 220 nM
EC50 [8]: 42 nM
Efficacy [2]: 39%
EC50 (THP-1 [9]): 51 nM
SMILES: N#CCCc1ccc(-c2cc3ccccc3n2C(=O)c2ccccc2)cc1
Ratio (THP-1 [3]): 10.3
Ratio (HepG2 [4]): 5.3
Ratio (THP-1 [5]): 1.7
Ratio (HepG2 [6]): 4

EC50 [1]: 57 nM
EC50 [7]: 1110 nM
EC50 [8]: 285 nM
Efficacy [2]: 70%
EC50 (THP-1 [9]): 2400 nM
SMILES: CC(C)(C)OC(=O)n1c(-c2ccc(CCC(N)=O)cc2)cc2ccccc21
Ratio (THP-1 [3]): 5.7
Ratio (HepG2 [4]): 4
Ratio (THP-1 [5]): 1.9
Ratio (HepG2 [6]): 2.7

EC50 [1]: 130 nM
EC50 [7]: 1190 nM
EC50 [8]: 576 nM
Efficacy [2]: 45%
EC50 (THP-1 [9]): 2470 nM
SMILES: CC(C)(C)OC(=O)n1c(-c2ccc(CCC#N)cc2)cc2ccccc21
Ratio (THP-1 [3]): 6
Ratio (HepG2 [4]): 2.5
Ratio (THP-1 [5]): 2.2
Ratio (HepG2 [6]): 2.5

EC50 [1]: 220 nM
EC50 [7]: 1150 nM
EC50 [8]: 4580 nM
Efficacy [2]: 76%
EC50 (THP-1 [9]): 7000 nM
SMILES: CC(C)(C)OC(=O)n1c(-c2ccc(CCC(=O)O)cc2)cc2ccccc21
Ratio (THP-1 [3]): 5.5
Ratio (THP-1 [5]): 1.4
Ratio (HepG2 [6]): 1.2

EC50 [1]: 58 nM
SMILES: CC(C)(C)OC(=O)n1c(-c2ccc(CCNS(=O)(=O)c3cccs3)cc2)cc2ccccc21
